Measured values reported in ChEMBL document CHEMBL1124786, “Potent, low molecular weight renin inhibitors containing a C-terminal heterocycle: hydrogen bonding at the active site” (J Med Chem, 1990).
pIC50: −log10 of the molar value.

target: T1, Cathepsin D (Bos taurus) (UniProt P80209); test: Percent inhibition against bovine cathepsin D at a concentration of 1 x 10 e-5 M and pH 3
T1 sequence (whole entry): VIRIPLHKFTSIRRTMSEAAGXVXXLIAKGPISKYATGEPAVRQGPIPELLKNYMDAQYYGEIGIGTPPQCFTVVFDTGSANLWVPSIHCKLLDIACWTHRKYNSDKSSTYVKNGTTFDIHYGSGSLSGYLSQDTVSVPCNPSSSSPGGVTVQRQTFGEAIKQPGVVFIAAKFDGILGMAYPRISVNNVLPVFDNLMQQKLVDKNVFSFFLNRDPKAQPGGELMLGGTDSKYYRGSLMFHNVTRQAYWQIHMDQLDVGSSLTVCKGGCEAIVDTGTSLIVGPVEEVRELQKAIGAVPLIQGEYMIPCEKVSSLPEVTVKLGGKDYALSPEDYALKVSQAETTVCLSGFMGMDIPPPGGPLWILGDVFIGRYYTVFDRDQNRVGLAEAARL

In order of falling inhibition:
1. CCN1C[C@@H]([C@H](O)[C@H](CC2CCCCC2)NC(=O)[C@H](Cc2c[nH]cn2)NC(=O)[C@H](Cc2ccccc2)NC(=O)OC(C)(C)C)OC1=O  21%
2. CON1C[C@@H]([C@H](O)[C@H](CC2CCCCC2)NC(=O)[C@H](Cc2c[nH]cn2)NC(=O)[C@H](Cc2ccccc2)NC(=O)OC(C)(C)C)OC1=O  0%

target: T2, Renin (Homo sapiens, UniProt P00797); test: In vitro inhibition of purified human renal renin.
T2 sequence (P00797 whole entry): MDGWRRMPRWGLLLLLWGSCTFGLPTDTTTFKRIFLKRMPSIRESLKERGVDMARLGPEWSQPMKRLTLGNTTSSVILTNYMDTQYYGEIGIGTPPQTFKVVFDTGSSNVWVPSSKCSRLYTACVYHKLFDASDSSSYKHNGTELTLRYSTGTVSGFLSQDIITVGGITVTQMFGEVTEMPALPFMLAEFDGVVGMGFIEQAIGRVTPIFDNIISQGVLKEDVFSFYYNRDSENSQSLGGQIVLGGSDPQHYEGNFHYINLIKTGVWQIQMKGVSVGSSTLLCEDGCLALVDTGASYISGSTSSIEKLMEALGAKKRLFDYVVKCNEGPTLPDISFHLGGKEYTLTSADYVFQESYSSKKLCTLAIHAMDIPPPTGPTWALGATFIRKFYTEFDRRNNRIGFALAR
How it was run: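 The enzyme was human renal renin, purified and tested at pH 6.0. The read-out is IC50 in nM.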

In order of rising pIC50:
1. CON1CC([C@H](O)[C@@H](CC2CCCCC2)NC(=O)[C@H](Cc2c[nH]cn2)NC(=O)[C@H](Cc2ccccc2)NC(=O)OC(C)(C)C)OC1=O (single isomer, unassigned)  7.37
2. CC(C)(C)OC(=O)N[C@@H](Cc1ccccc1)C(=O)N[C@@H](Cc1cnc[nH]1)C(=O)N[C@@H](CC1CCCCC1)[C@@H](O)[C@@H](O)CNC=O  8.10
3. CC(C)(C)OC(=O)N[C@@H](Cc1ccccc1)C(=O)N[C@@H](Cc1cnc[nH]1)C(=O)N[C@@H](CC1CCCCC1)[C@@H](O)[C@@H]1CNC(=O)O1  8.33
4. CC(C)(C)OC(=O)N[C@@H](Cc1ccccc1)C(=O)N[C@@H](Cc1c[nH]cn1)C(=O)N[C@@H](CC1CCCCC1)[C@@H](O)[C@@H]1CCNC(=O)O1  8.51
5. CC(C)CN1C[C@@H]([C@H](O)[C@H](CC2CCCCC2)NC(=O)[C@H](Cc2cnc[nH]2)NC(=O)[C@H](Cc2ccccc2)NC(=O)OC(C)(C)C)OC1=O  8.52
6. CCN1C[C@@H]([C@H](O)[C@H](CC2CCCCC2)NC(=O)[C@H](Cc2cnc[nH]2)NC(=O)[C@H](Cc2ccccc2)NC(=O)OC(C)(C)C)NS1(=O)=O  8.85
7. CC(C)ON1C[C@@H]([C@H](O)[C@H](CC2CCCCC2)NC(=O)[C@H](Cc2c[nH]cn2)NC(=O)[C@H](Cc2ccccc2)NC(=O)OC(C)(C)C)OC1=O  8.85
8. CN1C[C@@H]([C@H](O)[C@H](CC2CCCCC2)NC(=O)[C@H](Cc2c[nH]cn2)NC(=O)[C@H](Cc2ccccc2)NC(=O)OC(C)(C)C)OC1=O  8.85
9. CCON1C[C@@H]([C@H](O)[C@H](CC2CCCCC2)NC(=O)[C@H](Cc2cnc[nH]2)NC(=O)[C@H](Cc2ccccc2)NC(=O)OC(C)(C)C)OC1=O  8.89
10. CCN1C[C@@H]([C@H](O)[C@H](CC2CCCCC2)NC(=O)[C@H](Cc2cnc[nH]2)NC(=O)[C@H](Cc2ccccc2)NC(=O)OC(C)(C)C)NC1=O  8.92
11. C[C@@H]1CO[C@H]([C@H](O)[C@H](CC2CCCCC2)NC(=O)[C@H](Cc2c[nH]cn2)NC(=O)[C@H](Cc2ccccc2)NC(=O)OC(C)(C)C)C1  8.92
12. CCCN1C[C@@H]([C@H](O)[C@H](CC2CCCCC2)NC(=O)[C@H](Cc2cnc[nH]2)NC(=O)[C@H](Cc2ccccc2)NC(=O)OC(C)(C)C)OC1=O  9.00
13. CC(C)(C)OC(=O)N[C@@H](Cc1ccccc1)C(=O)N[C@@H](Cc1cnc[nH]1)C(=O)N[C@@H](CC1CCCCC1)[C@@H](O)[C@@H]1CC(C)(C)C(=O)O1  9.05
14. CON1C[C@@H]([C@H](O)[C@H](CC2CCCCC2)NC(=O)[C@H](Cc2cnc[nH]2)NC(=O)[C@H](Cc2ccccc2)NC(=O)OC(C)(C)C)OC1=O  9.05
15. CC(C)N1C[C@@H]([C@H](O)[C@H](CC2CCCCC2)NC(=O)[C@H](Cc2cnc[nH]2)NC(=O)[C@H](Cc2ccccc2)NC(=O)OC(C)(C)C)OC1=O  9.08
16. CC(C)(C)OC(=O)N[C@@H](Cc1ccccc1)C(=O)N[C@@H](Cc1c[nH]cn1)C(=O)N[C@@H](CC1CCCCC1)[C@@H](O)[C@@H]1CN(CCO)C(=O)O1  9.15
17. C=C1C[C@@H]([C@H](O)[C@H](CC2CCCCC2)NC(=O)[C@H](Cc2c[nH]cn2)NC(=O)[C@H](Cc2ccccc2)NC(=O)OC(C)(C)C)OC1=O  9.15
18. CCN1C[C@@H]([C@H](O)[C@H](CC2CCCCC2)NC(=O)[C@H](Cc2cnc[nH]2)NC(=O)[C@H](Cc2ccccc2)NC(=O)OC(C)(C)C)OC1=O  9.20
19. C[C@H]1C[C@@H]([C@H](O)[C@H](CC2CCCCC2)NC(=O)[C@H](Cc2c[nH]cn2)NC(=O)[C@H](Cc2ccccc2)NC(=O)OC(C)(C)C)OC1=O  9.49

target: Pepsin A (Sus scrofa) (UniProt P00791); test: Percent inhibition against porcine pepsin at a concentration of 1 x 10 e-5 M and pH 2
Sequence (P00791 60-385 limits assumed): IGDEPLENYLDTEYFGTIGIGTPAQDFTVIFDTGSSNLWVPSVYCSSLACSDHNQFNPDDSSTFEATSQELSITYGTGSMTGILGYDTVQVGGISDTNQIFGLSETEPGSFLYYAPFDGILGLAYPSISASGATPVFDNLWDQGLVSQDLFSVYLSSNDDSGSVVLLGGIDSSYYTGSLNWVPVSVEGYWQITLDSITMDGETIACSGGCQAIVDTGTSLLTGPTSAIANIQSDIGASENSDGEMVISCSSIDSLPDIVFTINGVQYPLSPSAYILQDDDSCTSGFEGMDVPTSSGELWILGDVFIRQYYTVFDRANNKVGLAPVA

In order of falling inhibition:
1. C[C@@H]1CO[C@H]([C@H](O)[C@H](CC2CCCCC2)NC(=O)[C@H](Cc2c[nH]cn2)NC(=O)[C@H](Cc2ccccc2)NC(=O)OC(C)(C)C)C1  2%
2. CON1C[C@@H]([C@H](O)[C@H](CC2CCCCC2)NC(=O)[C@H](Cc2c[nH]cn2)NC(=O)[C@H](Cc2ccccc2)NC(=O)OC(C)(C)C)OC1=O  0%
3. CC(C)(C)OC(=O)N[C@@H](Cc1ccccc1)C(=O)N[C@@H](Cc1c[nH]cn1)C(=O)N[C@@H](CC1CCCCC1)[C@@H](O)[C@@H](O)CN=[N+]=[N-]  0%
4. CCN1C[C@@H]([C@H](O)[C@H](CC2CCCCC2)NC(=O)[C@H](Cc2c[nH]cn2)NC(=O)[C@H](Cc2ccccc2)NC(=O)OC(C)(C)C)OC1=O  0%
5. CC(C)C[C@H](O)[C@H](O)[C@H](CC1CCCCC1)NC(=O)[C@H](Cc1c[nH]cn1)NC(=O)[C@H](Cc1ccccc1)NC(=O)OC(C)(C)C  0%

target: T2, Renin; test: In vitro inhibition of human plasma renin.; assay type: cell-free
How it was run: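 Renin activity was measured in human plasma at pH 7.4, and the result is reported as IC50 in nM.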

In order of rising pIC50:
1. CC(C)(C)OC(=O)N[C@@H](Cc1ccccc1)C(=O)N[C@@H](Cc1cnc[nH]1)C(=O)N[C@@H](CC1CCCCC1)[C@@H](O)[C@@H](O)CNC=O  7.20
2. CC(C)(C)OC(=O)N[C@@H](Cc1ccccc1)C(=O)N[C@@H](Cc1c[nH]cn1)C(=O)N[C@@H](CC1CCCCC1)[C@@H](O)[C@@H]1CCNC(=O)O1  7.54
3. CC(C)ON1C[C@@H]([C@H](O)[C@H](CC2CCCCC2)NC(=O)[C@H](Cc2c[nH]cn2)NC(=O)[C@H](Cc2ccccc2)NC(=O)OC(C)(C)C)OC1=O  7.59
4. CC(C)(C)OC(=O)N[C@@H](Cc1ccccc1)C(=O)N[C@@H](Cc1cnc[nH]1)C(=O)N[C@@H](CC1CCCCC1)[C@@H](O)[C@@H]1CNC(=O)O1  7.60
5. CC(C)CN1C[C@@H]([C@H](O)[C@H](CC2CCCCC2)NC(=O)[C@H](Cc2cnc[nH]2)NC(=O)[C@H](Cc2ccccc2)NC(=O)OC(C)(C)C)OC1=O  7.68
6. C=C1C[C@@H]([C@H](O)[C@H](CC2CCCCC2)NC(=O)[C@H](Cc2c[nH]cn2)NC(=O)[C@H](Cc2ccccc2)NC(=O)OC(C)(C)C)OC1=O  7.68
7. CCON1C[C@@H]([C@H](O)[C@H](CC2CCCCC2)NC(=O)[C@H](Cc2cnc[nH]2)NC(=O)[C@H](Cc2ccccc2)NC(=O)OC(C)(C)C)OC1=O  7.77
8. CCN1C[C@@H]([C@H](O)[C@H](CC2CCCCC2)NC(=O)[C@H](Cc2cnc[nH]2)NC(=O)[C@H](Cc2ccccc2)NC(=O)OC(C)(C)C)NS1(=O)=O  7.89
9. CCCN1C[C@@H]([C@H](O)[C@H](CC2CCCCC2)NC(=O)[C@H](Cc2cnc[nH]2)NC(=O)[C@H](Cc2ccccc2)NC(=O)OC(C)(C)C)OC1=O  7.92
10. CCN1C[C@@H]([C@H](O)[C@H](CC2CCCCC2)NC(=O)[C@H](Cc2cnc[nH]2)NC(=O)[C@H](Cc2ccccc2)NC(=O)OC(C)(C)C)NC1=O  7.96
11. CON1C[C@@H]([C@H](O)[C@H](CC2CCCCC2)NC(=O)[C@H](Cc2cnc[nH]2)NC(=O)[C@H](Cc2ccccc2)NC(=O)OC(C)(C)C)OC1=O  8.04
12. CC(C)(C)OC(=O)N[C@@H](Cc1ccccc1)C(=O)N[C@@H](Cc1cnc[nH]1)C(=O)N[C@@H](CC1CCCCC1)[C@@H](O)[C@@H](O)CN=[N+]=[N-]  8.05
13. CN1C[C@@H]([C@H](O)[C@H](CC2CCCCC2)NC(=O)[C@H](Cc2c[nH]cn2)NC(=O)[C@H](Cc2ccccc2)NC(=O)OC(C)(C)C)OC1=O  8.06
14. CC(C)N1C[C@@H]([C@H](O)[C@H](CC2CCCCC2)NC(=O)[C@H](Cc2cnc[nH]2)NC(=O)[C@H](Cc2ccccc2)NC(=O)OC(C)(C)C)OC1=O  8.09
15. CC(C)(C)OC(=O)N[C@@H](Cc1ccccc1)C(=O)N[C@@H](Cc1c[nH]cn1)C(=O)N[C@@H](CC1CCCCC1)[C@@H](O)[C@@H]1CN(CCO)C(=O)O1  8.13
16. C[C@@H]1CO[C@H]([C@H](O)[C@H](CC2CCCCC2)NC(=O)[C@H](Cc2c[nH]cn2)NC(=O)[C@H](Cc2ccccc2)NC(=O)OC(C)(C)C)C1  8.52
17. CC(C)(C)OC(=O)N[C@@H](Cc1ccccc1)C(=O)N[C@@H](Cc1cnc[nH]1)C(=O)N[C@@H](CC1CCCCC1)[C@@H](O)[C@@H]1CC(C)(C)C(=O)O1  8.55
18. CCN1C[C@@H]([C@H](O)[C@H](CC2CCCCC2)NC(=O)[C@H](Cc2cnc[nH]2)NC(=O)[C@H](Cc2ccccc2)NC(=O)OC(C)(C)C)OC1=O  8.55
19. C[C@H]1C[C@@H]([C@H](O)[C@H](CC2CCCCC2)NC(=O)[C@H](Cc2c[nH]cn2)NC(=O)[C@H](Cc2ccccc2)NC(=O)OC(C)(C)C)OC1=O  8.64

target: T1, Cathepsin D (Bos taurus); test: Percent inhibition against bovine Cathepsin D at a concentration of 1 x 10 e-5 M and pH 3

In order of falling inhibition:
1. C[C@@H]1CO[C@H]([C@H](O)[C@H](CC2CCCCC2)NC(=O)[C@H](Cc2c[nH]cn2)NC(=O)[C@H](Cc2ccccc2)NC(=O)OC(C)(C)C)C1  9%
2. CC(C)(C)OC(=O)N[C@@H](Cc1ccccc1)C(=O)N[C@@H](Cc1c[nH]cn1)C(=O)N[C@@H](CC1CCCCC1)[C@@H](O)[C@@H](O)CN=[N+]=[N-]  0%
3. CC(C)C[C@H](O)[C@H](O)[C@H](CC1CCCCC1)NC(=O)[C@H](Cc1c[nH]cn1)NC(=O)[C@H](Cc1ccccc1)NC(=O)OC(C)(C)C  0%
